# Assay outcomes (PubChem BioAssay)
# A selection: hits, their analogues and other compounds. The true share with any hit is near 6.4%.
# MPTP inh: blocks calcium-induced mitochondrial swelling; isolated mouse mitochondria, Ca2+ swelling absorbance, 30 min; inhibition, % at 10 µM; 360,000 tested, 1.4% active;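 active = inhibition of 50% or more, scaled per plate between neutral and stimulator controls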;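 note: 0% = DMSO wells given calcium and 100% = 1 mM EGTA wells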
# WT yeast gro inh: growth inhibition of WT yeast, mitochondrial fusion screen; 190,000 tested, 2.1% active; AID 1362; inhibition, % at 10 µM; mitochondrial fusion phenotypic screen, WT strain; in the data active = inhibition above about 58%; tested in S. cerevisiae
# CHOP inh: CHOP inhibition in unfolded protein response; 220,000 tested, 3.8% active; inhibition, % at 10 µM; CHO-K1 CHOP-promoter luciferase, tunicamycin-induced, 15-18 h;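 active = compounds that reduced the stress-induced luciferase reporter signal by more than about 70% of percent inhibition, limit read from the data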;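 note: 0% = tunicamycin plus vehicle and 100% = wells without tunicamycin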
# EBV gp42 block: EBV gp42 inhibition; AID 1085; Q1HVG2; Fluorescence polarization binding assay, mP read-out; inhibition, % (tested at 21.74 µM); 220,000 tested, 0.42% active; in the data active = inhibition above about 50%
# Target sequence (Q1HVG2 whole entry, looked up): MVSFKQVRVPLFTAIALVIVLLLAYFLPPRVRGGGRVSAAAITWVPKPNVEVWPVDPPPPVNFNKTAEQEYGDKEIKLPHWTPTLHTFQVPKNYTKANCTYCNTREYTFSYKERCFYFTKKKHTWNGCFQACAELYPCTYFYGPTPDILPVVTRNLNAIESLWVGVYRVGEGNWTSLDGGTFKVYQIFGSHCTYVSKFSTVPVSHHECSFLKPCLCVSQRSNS
# TbMetRS inhib: blocks T. brucei methionyl-tRNA synthetase activity; purified T. brucei MetRS, ATP depletion, Kinase-Glo luminescence; inhibition, % at 11.9 µM; 360,000 tested, 0.4% active; AID 624268;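 active = inhibition above a per-plate cutoff of the control wells' mean inhibition plus 3 SD, cut at about 5.5% in these data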;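 note: 0% = DMSO wells median and 100% = median of wells with control inhibitor compound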
#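 Assay system: T. brucei methionyl-tRNA synthetase, purified | Medium: HEPES buffer with MgCl2, KCl, DTT, spermine, BSA, pyrophosphatase | Compound: 11.9 µM single point | Incubation: 15 min enzyme-compound preincubation, 2 h reaction, 10 min detection, 25 °C | Measured by: Kinase-Glo luciferase luminescence reporting remaining unconsumed ATP | Measure: % inhibition normalized to control-well medians | Replication: Singlicate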
# NR3A LBD binder: NR3A (human) ligand-binding domain modulation; NR3A LBD differential scanning fluorimetry, Tm shift; 0% = protein alone, 100% = glycine-bound protein; Tm shift relative to glycine control, % at 25 µM; 340,000 tested, 2.5% active;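 active = melting temperature shift of at least 10% of the positive control shift, at one fixed dose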
# CHOP confirm: confirmation of CHOP induction inhibitors | inhibition, % at 10 µM | CHO-CHOP promoter luciferase reporter, tunicamycin-induced, luminescence | 2,100 tested, 45% active | shares compounds with CHOP inh | AID 504437;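 active = mean of three repeat readings of reporter signal inhibition above a set limit, cut at about 70% in these data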;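 note: 0% = tunicamycin plus vehicle and 100% = wells lacking tunicamycin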
# Active calls of the source: *; nt = no result given.
SMILES,MPTP inh,WT yeast gro inh,CHOP inh,EBV gp42 block,TbMetRS inhib,NR3A LBD binder,CHOP confirm
Cc1cc(C2(c3ccc(O)c(C)c3)C(=O)Nc3ccccc32)ccc1O,3.7,0.6,105.4*,-0.5,-0.9,6.3,119.2*
Cc1cccc(N2CCN(C(=O)c3ccc4nccnc4c3)CC2C)c1 (stereo not given),-2.3,nt,nt,nt,0.2,-1.0,nt
Clc1ccc(-c2n[nH]c3c2CCC3)cc1Cl,0.8,71.1,98.2*,10.9,-1.6,-3.6,63.2
Cc1cc(C)cc(Oc2ccccc2C=O)c1,-0.5,-8.8,98.7*,-2.3,-0.1,1.2,17.9
COc1cc(OC)c(C(=O)COc2ncnc3ccccc23)c(OC)c1,-4.2,-13.6,22.1,-27.1,-0.1,1.2,nt
COc1ccccc1CNC(=O)c1c(N)n(CCCN2CCOCC2)c2nc3ccccc3nc12,0.1,37.0,96.4*,9.3,0.0,-1.5,40.3
Cc1nn(CCCC(=O)Nc2cccnc2)c(C)c1[N+](=O)[O-],0.7,-29.4,-25.7,-5.4,-0.1,-0.8,nt
Cc1nc(COC(=O)c2cc(O)c3ccccc3c2O)cs1,7.3,-3.4,103.8*,-0.9,-0.9,2.0,119.7*
Cc1ccc(C)c(C(=O)Cn2ncc(Cl)c(Cl)c2=O)c1,-0.9,nt,110.7*,-5.5,-1.1,0.3,-24.5
C=C(C)Cn1c(N2CCC(Cc3ccccc3)CC2)nc2c1c(=O)[nH]c(=O)n2C,3.2,40.0,98.8*,8.6,-0.6,-4.6,124.8*
c1ccc2[nH]c(CN3CCOCC3)nc2c1,-0.1,0.0,13.6,8.2,-1.1,-1.1,nt
O=C(N/N=C/c1ccccc1Cl)c1n[nH]c2c1CCCC2,0.7,5.7,106.9*,-17.7,-0.4,-1.4,82.8*
Cc1ccc(-c2nn(CC(=O)NCc3cc(-c4nn(C)c(=O)c5ccccc45)ccc3C)c(=O)c3ccccc23)cc1,-0.7,6.0,105.7*,-46.3,-0.1,0.7,93.3*
COc1ccccc1-c1cn[nH]c1-c1ccc(OCc2ccccc2F)cc1O,8.8,nt,15.4,-4.7,0.0,9.7,nt
O=C(COC(=O)c1ccc(Cl)cc1)NC(=O)NC1CCCC1,-1.2,nt,nt,nt,-0.3,nt,nt
C=C(C)COc1ccc(-c2[nH]ncc2Oc2ccccc2OCC)c(O)c1,1.6,-20.6,107.0*,19.5,-0.5,11.1*,106.6*
Cc1ccc(NC(=O)COc2ncnc3c(Cl)cc(Cl)cc23)cc1[N+](=O)[O-],-1.4,10.0,104.4*,-24.2,0.2,1.0,4.3
Cc1ccc(C(C(=O)NC(C)(C)C)N(Cc2cccs2)C(=O)c2csnn2)cc1 (stereo not given),-2.3,nt,nt,nt,-0.6,0.0,nt
Cc1ccc(-n2ncc3c2CC(C)(C)CC3NC(=O)CCc2cccnc2)cc1 (stereo not given),0.4,nt,nt,nt,-0.5,0.7,nt
CCCCCc1cc(=O)oc2c(C(CCN3CCCCC3)c3cc(OC)c(OC)c(OC)c3)c(OC)cc(OC)c12 (stereo not given),-3.2,nt,104.7*,-12.7,-0.1,-3.7,52.8
O=C(OCC(=O)N1CCCCC1)c1ccccc1SCC(=O)N1CCCCC1,0.8,-19.9,-15.4,-20.1,-0.1,-1.6,nt
NC(=O)CC(CC(=O)OCc1ccccc1)c1ccccc1 (stereo not given),-0.5,nt,nt,nt,-0.4,-4.1,nt
Cc1cccc(N2CCN(C(=O)c3c(C)nn(Cc4ccccc4Cl)c3C)CC2)c1C,-1.5,59.7*,102.6*,3.1,-0.6,-4.7,86.2*
COc1ccc(C(=O)c2ccc(Cl)cc2)cc1,4.1,-1.4,-22.6,-10.0,-3.1,0.0,nt
Clc1ccc2ncc(-c3nnnn3-c3ccccc3)c(-c3ccccc3)c2c1,-1.4,69.8*,106.8*,-15.1,-1.2,-3.4,7.7
SMILES,MPTP inh,WT yeast gro inh,CHOP inh,EBV gp42 block,TbMetRS inhib,NR3A LBD binder,CHOP confirm
CCOC(=O)c1c(-c2ccccc2)oc2ccc(OC(C)C(=O)O)cc12 (stereo not given),1.3,nt,2.2,-8.8,0.1,0.5,nt
COCCCNC(=O)c1cccn2c(=O)c3cc4ccccc4cc3nc12,-2.3,44.3,97.6*,24.6,0.3,1.7,58.3
Cc1cc(Sc2nc(N)ncc2[N+](=O)[O-])ncn1,1.5,-12.7,105.9*,-13.4,0.4,-2.5,26.1
Cc1ccc(Oc2c(C(N)=O)cc([N+](=O)[O-])cc2[N+](=O)[O-])cc1,0.3,15.7,108.0*,-11.0,-1.0,5.2,-16.3
CC(C)(C)C(=O)Nc1ccc(-c2nc3ccccc3c(=O)o2)cc1,0.2,-13.6,105.3*,-19.2,-0.5,-4.1,90.2*
O=S(=O)(C/C(=C/CO)S(=O)(=O)c1ccccc1)c1ccccc1,-1.4,-8.4,nt,-2.5,-0.5,-0.2,117.6*
CCCCOC(=O)c1ccc(NC(=O)c2ccoc2C)cc1,15.1,4.4,101.0*,-27.6,-0.3,-8.4,46.7
O=C(COc1ccc2ccc(=O)oc2c1)Nc1cc([N+](=O)[O-])ccc1F,0.3,nt,nt,nt,-0.4,-1.9,nt
CCCCCOC(=O)Nc1ccc(S(=O)(=O)Nc2cccc([N+](=O)[O-])c2)cc1,9.9,-11.0,108.9*,-5.8,0.1,28.2*,26.6
COc1cc(NC(=O)COc2ccccc2[N+](=O)[O-])ccc1NC(=O)c1cccs1,2.2,-0.1,103.6*,-5.6,-0.3,-0.9,104.8*
O=C(c1ccc(F)cc1)N1CCN(c2ccccn2)CC1,-2.4,nt,nt,nt,-1.1,1.6,nt
OC(CSc1c(Cl)cccc1Cl)CN1CCN(c2ccccc2F)CC1 (stereo not given),5.4,66.5*,97.2*,-1.9,0.4,-30.9,13.8
CCc1ccc(-c2nnn(CCC#N)n2)cc1,-1.4,-11.5,0.1,0.7,1.0,3.5,nt
O=C(Nc1ccc(F)cc1)c1ccc(=O)[nH]n1,-0.4,nt,nt,nt,-0.5,-0.4,nt
CC(C)CCSc1nc2c(c(=O)[nH]c(=O)n2C)n1CCCc1ccccc1,1.6,10.7,104.6*,-0.4,-0.5,2.8,106.1*
CC(=O)N1CN(Cc2ccccn2)Cc2c1sc1c2CCCC1,-1.6,1.6,9.0,1.8,-0.3,0.6,nt
Cc1cc(C)n(C(=O)CNc2ccccc2Cl)n1,-0.1,-8.4,-5.9,-21.1,1.5,-1.0,nt
CCOc1ncccc1C(=O)N1CCN(S(=O)(=O)c2cccs2)CC1,-0.9,nt,nt,nt,-0.3,-2.6,nt
CC(C)C(=O)N1CCC(CN=Cc2c(O)n(C3CCCCC3)c(=O)n(C3CCCCC3)c2=O)CC1,3.2,77.5*,104.5*,3.8,-0.8,0.1,118.3*
COc1ccc(-c2cc(C(F)(F)F)nc(SCC(N)=O)n2)cc1,-0.2,3.2,19.1,-2.0,-0.9,-2.5,nt
CC(=O)Nc1ccc(NC(=O)c2c(C)nn(Cc3ccccc3Cl)c2C)cc1,0.0,nt,nt,nt,-0.6,1.6,nt
